Measured values pooled from the literature.
Lines come from different studies, so protocols differ.
DHODH: Dihydroorotate dehydrogenase (quinone), mitochondrial (DHODH, Homo sapiens, UniProt Q02127)
SCTR: Secretin receptor (SCTR, Homo sapiens, UniProt P47872)
PIK3CG: Phosphatidylinositol 4,5-bisphosphate 3-kinase catalytic subunit gamma isoform (PIK3CG, Homo sapiens, UniProt P48736)
SHMT2: Serine hydroxymethyltransferase, mitochondrial (SHMT2, Homo sapiens, UniProt P34897)

SMILES	target	test	endpoint	result
CCn1cc(C2CC2)c2c(CN3CCC(F)(F)C(C)(C)C3)n(C)nc2c1=O	DHODH	enzyme activity, inhibitor, absorbance	IC50	> 100 µM
CC1=NN(/C(=N\c2cccnc2)Nc2nnc(C)s2)C(c2ccc(C)cc2)S1 (centres unmarked)	SCTR	cAMP, agonist, TR-FRET	EC50	> 50 µM
Cc1nc(Nc2ccc3c(c2)C(C)(C)C(=O)N3)c2ccccc2n1	PIK3CG	enzyme activity, inhibitor, ADP detection	IC50	0.134 µM
Cc1c(C(=O)OC2CC2)nn(C)c1Cc1ccc(C(F)(F)F)nc1	DHODH	enzyme activity, inhibitor	IC50	> 100 µM
Cc1ccc(N/C(=N\c2nnc(C(C)(C)C)s2)N2N=C(C(C)(C)C)SC2c2cc(F)c(F)c(F)c2)cc1C (centres unmarked)	SCTR	cAMP, agonist, TR-FRET	EC50	> 50 µM
CCCc1cc(C(=O)Nc2ccc(C(C)=O)cc2)c(NC(=O)c2ccccc2)s1	Prostaglandin G/H synthase 2 (PTGS2, Homo sapiens, UniProt P35354)	enzyme activity, inhibitor	IC50	1.23 µM
CN[C@H]1CC[C@@H](c2ccc(Cl)c(Cl)c2)c2ccccc21	SHMT2	binding, MST	Kd	12 µM
CC1=NN(/C(=N\c2ccccc2F)Nc2nnc(C)s2)C(c2ccc(C)cc2)S1 (centres unmarked)	SCTR	cAMP, agonist, TR-FRET	EC50	19.8 µM
COc1cc2ncnc(N(C)c3ccc4c(c3)/C(=C/c3cccc(Cl)c3)C(=O)N4C)c2cc1OC	PIK3CG	enzyme activity, inhibitor, ADP detection	IC50	0.118 µM
Cc1nn(C2CC2)c(=O)c2nn(C)c(Cc3ccc(C(F)(F)F)c(C#N)c3)c12	DHODH	enzyme activity, inhibitor	IC50	30 µM
COc1cc2ncnc(Nc3ccc4c(c3)/C(=C/c3ccccc3)C(=O)N4)c2cc1OC	PIK3CG	enzyme activity, inhibitor, ADP detection	IC50	0.109 µM
NC(=O)c1cccc(C#CCN(CC[C@H](N)C(=O)O)C[C@H]2O[C@@H](n3cnc4c(N)ncnc43)[C@H](O)[C@@H]2O)c1	SHMT2	binding, MST	Kd	66 µM
CC1=NN(/C(=N/c2nnc(C)s2)Nc2ccc(C)c(C)c2)C(c2ccc(F)cc2)S1 (centres unmarked)	SCTR	cAMP, agonist, TR-FRET	EC50	0.8 µM
CCn1cc(C)c2c(C(O)c3ccc(Cl)c(F)c3)n(C)nc2c1=O (centres unmarked)	DHODH	enzyme activity, inhibitor	IC50	> 100 µM
COc1cc2ncnc(Nc3ccc4c(c3)/C(=C/c3cccc(Cl)c3)C(=O)N4C)c2cc1OC	PIK3CG	enzyme activity, inhibitor, ADP detection	IC50	0.197 µM
CCn1ccc2c(Cc3ccc(C(F)(F)F)nc3)n(C)nc2c1=O	DHODH	enzyme activity, inhibitor, absorbance	IC50	> 100 µM
Cc1nc(Nc2ccc3c(c2)C(C)(C)C(=O)N3C)c2ccccc2n1	PIK3CG	enzyme activity, inhibitor, ADP detection	IC50	0.389 µM
